# Tests used:
# [1] = Growth inhibition of HSF cells assessed as BrdU incorporation at 36.7 uM after 72 hrs by spectrophotometry; format: cell-based; details: human, read-out: GI
# Outline: (§1)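 Cells were seeded at 10⁴ cells/mL and preincubated. Compounds were dissolved in DMSO and added at two fixed concentrations, then incubated for 72 h. End-point was BrdU labelling with ELISA detection, read spectrophotometrically. Result is % growth inhibition versus untreated controls. Triplicates.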
# [2] = tested on: Vero; assay: Growth inhibition of african green monkey Vero cells assessed as BrdU incorporation at 36.7 uM after 72 hrs by spectrophotometry; format: cell-based; details: chlorocebus sabaeus; outline: as §1
# [3] = Growth inhibition of human LS180 cells assessed as BrdU incorporation at 36.7 uM after 72 hrs by spectrophotometry; format: functional; details: LS180, 72 h, read-out: GI; outline: as §1
# [4] = tested on: SiHa; assay: Growth inhibition of human SiHa cells assessed as BrdU incorporation at 36.7 uM after 72 hrs by spectrophotometry; format: functional; details: read-out: GI; outline: as §1
# [5] = tested on: T47D; assay: Growth inhibition of human T47D cells assessed as BrdU incorporation at 36.7 uM after 72 hrs by spectrophotometry; format: functional; details: read-out: GI
# Outline: (§2)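 Each cell line was seeded at 10⁴ cells per mL and preincubated. Test agents were dissolved in DMSO, added at two examined concentrations (10 and 50 per mL by mass), and incubated for 72 h. The end-point was BrdU labeling and detection kit III read on an ELISA reader. Percent growth inhibition was calculated against untreated controls, in triplicate.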
# [6] = Growth inhibition of HSF cells assessed as BrdU incorporation at 183.6 uM after 72 hrs by spectrophotometry; format: cell-based; details: human, read-out: GI; outline: as §1
# [7] = Growth inhibition of african green monkey Vero cells assessed as BrdU incorporation at 183.6 uM after 72 hrs by spectrophotometry; format: cell-based; details: chlorocebus sabaeus, read-out: GI; outline: as §1
# [8] = Growth inhibition of human LS180 cells assessed as BrdU incorporation at 183.6 uM after 72 hrs by spectrophotometry; format: functional; details: LS180, 72 h, read-out: GI; outline: as §1
# [9] = tested on: SiHa; assay: Growth inhibition of human SiHa cells assessed as BrdU incorporation at 183.6 uM after 72 hrs by spectrophotometry; format: functional; details: read-out: GI; outline: as §1
# [10] = tested on: T47D; assay: Growth inhibition of human T47D cells assessed as BrdU incorporation at 183.6 uM after 72 hrs by spectrophotometry; format: functional; details: read-out: GI; outline: as §2
# [11] = Cytotoxicity against HSF cells assessed as cell viability at 1 uM after 24 hrs by MTT assay relative to control; format: cell-based; details: human, read-out: Activity
# Outline: (§3)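 Normal human skin fibroblasts (HSF, primary line) were exposed to DMSO-dissolved compound for 24 h. Viability was read by MTT tetrazolium reduction and expressed against untreated control set at 100%.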
# [12] = Cytotoxicity against HSF cells assessed as cell viability at 50 uM after 24 hrs by MTT assay relative to control; format: cell-based; details: human, read-out: Activity; outline: as §3
# [13] = Cytotoxicity against HSF cells assessed as cell viability at 100 uM after 24 hrs by MTT assay relative to control; format: cell-based; details: human, read-out: Activity; outline: as §3
# [14] = tested on: Jurkat; assay: Cytotoxicity against human Jurkat cells assessed as cell viability at 1 uM after 24 hrs by MTT assay relative to control; format: functional; details: read-out: Activity
# Outline: (§4)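 Jurkat T-cell leukaemia line grown in RPMI 1640 with 10% FBS, 2 mM L-glutamine and gentamycin at 37 °C, 5% CO2, kept in log phase. Compounds were dissolved in DMSO and applied for 24 h. Cells were washed in HEPES-buffered medium (pH 7.4) and given MTT at 0.5 mg/mL for 45 min at 37 °C. Formazan was dissolved in DMSO and read at 570 nm. Viability is % of control, from three independent measurements.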
# [15] = tested on: Jurkat; assay: Cytotoxicity against human Jurkat cells assessed as cell viability at 50 uM after 24 hrs by MTT assay relative to control; format: functional; details: read-out: Activity; outline: as §4
# [16] = tested on: Jurkat; assay: Cytotoxicity against human Jurkat cells assessed as cell viability at 100 uM after 24 hrs by MTT assay relative to control; format: functional; details: read-out: Activity; outline: as §4
# [17] = Growth inhibition of human LS180 cells assessed as BrdU incorporation after 72 hrs by spectrophotometry; format: functional, cell-based; details: LS180, 72 h
# Outline: (§5)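 Cancer cells were seeded at 10⁴ cells/mL, preincubated, then exposed for 72 h to DMSO-dissolved compound. Growth was read by BrdU labelling with ELISA spectrophotometry. IC50 was taken from 72 h dose–survival curves. Triplicates.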
# [18] = tested on: SiHa; assay: Growth inhibition of human SiHa cells assessed as BrdU incorporation after 72 hrs by spectrophotometry; format: functional, cell-based; outline: as §5
# [19] = tested on: T47D; assay: Growth inhibition of human T47D cells assessed as BrdU incorporation after 72 hrs by spectrophotometry; format: functional, cell-based; outline: as §5
# [20] = tested on: Jurkat; assay: Cytotoxicity against human Jurkat cells assessed as decrease in cell viability after 24 hrs by MTT assay; format: functional, cell-based
# Outline: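 Jurkat cells grown in RPMI 1640/10% FBS at 37 °C, 5% CO2, with 24 h exposure to DMSO-dissolved compound. Read-out was MTT reduction: 0.5 mg/mL in HEPES-buffered medium for 45 min, formazan in DMSO, absorbance at 570 nm. IC50 was taken from 24 h dose–survival curves.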
# [21] = tested on: Mus musculus; assay: Neurotoxicity in ip dosed Swiss albino mouse assessed as impair in motor coordination at 0.1 LD50 concentration by rotarod test; format: toxicity, organism-based; details: in vivo
# Outline: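 Male Albino Swiss mice (20-25 g), housed 8-10 per cage at 20 ± 1 °C on a 12/12 h light-dark cycle with food and water ad libitum. Randomized groups of 10. Compound given i.p. as a suspension in 3% Tween 80 at 10 mL kg^-1; controls received the same volume of vehicle. Tests run 8 a.m.-3 p.m.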
smiles,measurement,setting,value
NNC(=O)c1nnc2n(c1=O)CCN2c1ccccc1,"inhibition at 72 h, 36.7 µM",[1],16%
same,growth inhibition (GI),[2],2%
same,inhibition of growth at 36.7 µM,[3],0%
same,inhibition of growth at 36.7 µM,[4],0%
same,inhibition of growth at 36.7 µM,[5],4%
same,"inhibition at 72 h, 183.6 µM",[6],20%
same,"inhibition at 72 h, 183.6 µM",[7],0%
same,inhibition of growth at 183.6 µM,[8],15%
same,inhibition of growth at 183.6 µM,[9],0%
same,inhibition of growth at 183.6 µM,[10],9%
same,"viability at 24 h, 1 µM",[11],82%
same,"viability at 24 h, 50 µM",[12],83%
same,"viability at 24 h, 100 µM",[13],82%
same,viability at 1 µM,[14],89%
same,viability at 50 µM,[15],82%
same,viability at 100 µM,[16],33%
same,IC50,[17],> 100 µM
same,IC50,[18],> 100 µM
same,IC50,[19],> 100 µM
same,IC50,[20],85.5 µM
same,Activity,[21],Non-toxic
CCOC(=O)c1nnc2n(c1=O)CCN2c1ccc(C)cc1,"viability at 24 h, 1 µM",[11],91%
same,"viability at 24 h, 50 µM",[12],87%
same,"viability at 24 h, 100 µM",[13],82%
same,viability at 1 µM,[14],83%
same,viability at 50 µM,[15],89%
same,viability at 100 µM,[16],93%
